Data reported in ChEMBL document CHEMBL5325511, “Discovery of N-(4-(Aminomethyl)phenyl)-5-methylpyrimidin-2-amine Derivatives as Potent and Selective JAK2 Inhibitors” (ACS Med Chem Lett, 2023).
Calls of active or inactive are those of the source. The calls are words filed in the database; no cut-off is given here.

Assays:
[1] = Metabolic stability in human liver microsomes assessed as half life; assay type: ADME, Microsome
[2] = biological target: T1, Receptor-type tyrosine-protein kinase FLT3 (Homo sapiens, UniProt P36888); assay: Inhibition of FLT3 (unknown origin) in presence of Mg/ATP mixture by [gamma p33]-ATP based radiometric assay
T1 sequence (P36888 whole entry): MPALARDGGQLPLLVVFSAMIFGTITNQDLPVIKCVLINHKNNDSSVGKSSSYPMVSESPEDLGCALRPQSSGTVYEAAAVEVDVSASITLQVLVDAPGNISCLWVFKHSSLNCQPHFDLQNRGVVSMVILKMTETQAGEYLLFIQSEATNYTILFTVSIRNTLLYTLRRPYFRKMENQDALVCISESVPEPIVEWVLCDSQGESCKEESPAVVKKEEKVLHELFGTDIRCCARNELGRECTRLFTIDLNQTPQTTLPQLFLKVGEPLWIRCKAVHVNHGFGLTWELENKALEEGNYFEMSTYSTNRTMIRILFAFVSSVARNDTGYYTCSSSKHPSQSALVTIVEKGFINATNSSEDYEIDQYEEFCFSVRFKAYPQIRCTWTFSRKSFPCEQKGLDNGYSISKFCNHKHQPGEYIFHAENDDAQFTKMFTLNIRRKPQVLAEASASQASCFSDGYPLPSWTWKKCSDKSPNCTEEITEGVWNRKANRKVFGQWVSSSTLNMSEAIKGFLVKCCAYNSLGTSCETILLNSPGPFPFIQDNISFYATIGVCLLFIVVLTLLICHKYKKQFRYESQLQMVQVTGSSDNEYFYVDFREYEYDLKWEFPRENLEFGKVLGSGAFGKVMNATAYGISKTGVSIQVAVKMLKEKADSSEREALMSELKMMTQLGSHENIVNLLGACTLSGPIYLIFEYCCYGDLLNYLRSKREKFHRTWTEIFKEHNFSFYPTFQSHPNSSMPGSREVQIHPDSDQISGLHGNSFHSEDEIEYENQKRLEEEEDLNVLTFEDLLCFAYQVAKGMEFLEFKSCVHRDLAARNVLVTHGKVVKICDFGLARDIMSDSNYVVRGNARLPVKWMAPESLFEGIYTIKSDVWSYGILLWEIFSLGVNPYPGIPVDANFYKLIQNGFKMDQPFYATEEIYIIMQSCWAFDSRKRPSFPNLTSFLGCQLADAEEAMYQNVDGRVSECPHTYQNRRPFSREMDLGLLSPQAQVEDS
Method in brief: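 IC50 values determined by Eurofins Discovery.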

[3] = Clearance in Sprague-Dawley rat at 5 mg/kg, po measured upto 24 hrs by LC-MS/MS analysis; assay type: ADME, organism-based; details: in vivo
Method in brief: (§1)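 Sprague–Dawley rats, n = 5, dosed at 5 mg/kg as a solution in 2% ethanol and 1% Tween 80, pH 5.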

[4] = AUC(0 to t) in Sprague-Dawley rat at 5 mg/kg, po measured upto 24 hrs by LC-MS/MS analysis; assay type: ADME, organism-based; set-up: time < 24 hrs, dose 5 mg/kg, route po; details: in vivo; method in brief: as §1
[5] = Oral bioavailability in Sprague-Dawley rat at 5 mg/kg measured upto 24 hrs by LC-MS/MS analysis; assay type: ADME, organism-based; details: in vivo
Method in brief: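 Sprague–Dawley rats, n = 5 per group, dosed at 5 mg/kg as a solution in 2% ethanol and 1% Tween 80, pH 5.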

[6] = biological target: Tyrosine-protein kinase Lyn (Homo sapiens) (UniProt P07948); assay: Inhibition of LYN (unknown origin)
Method in brief: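 Kinase panel profiling (KinaseProfile, run by an outside contractor). The inhibitor was tested at 1 μM in duplicate against DMSO control. The value is % control, the percentage of kinase activity remaining.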

BaF3 [7] = assay: Inhibition of JAK2/STAT signaling pathway in mouse BaF3 cells harbouring JAK2 V617F mutant assessed as reduction in AKT phosphorylation at 10 to 1000 nM by Western blot analysis; assay type: cell-based; details: dose 10-1000 nM
Method in brief: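 Ba/F3 JAK2V617F cells treated with compound at increasing concentrations. Phosphorylation levels of JAK2, STAT3, STAT5 and AKT assessed by Western blot.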

BaF3 [8] = assay: Induction of cell cycle arrest in mouse BaF3 cells harbouring JAK2 […] mutant assessed as accumulation of cells at G0/G1 phase at 16 nM incubated for 24 hrs by propidium iodide staining based flow cytometry analysis (reference value: 56.85 %); assay type: functional
BaF3 [9] = assay: Induction of cell cycle arrest in mouse BaF3 cells harbouring JAK2 […] mutant assessed as accumulation of cells at S phase at 2 nM incubated for 24 hrs by propidium iodide staining based flow cytometry analysis (reference value: 33.80 %); assay type: functional
BaF3 [10] = assay: Induction of cell cycle arrest in mouse BaF3 cells harbouring JAK2 […] mutant assessed as accumulation of cells at G0/G1 phase at 4 nM incubated for 24 hrs by propidium iodide staining based flow cytometry analysis (reference value: 56.85 %); assay type: functional
BaF3 [11] = assay: Induction of cell cycle arrest in mouse BaF3 cells harbouring JAK2 […] mutant assessed as accumulation of cells at G2/M phase at 16 nM incubated for 24 hrs by propidium iodide staining based flow cytometry analysis (reference value: 9.34 %); assay type: functional
BaF3 [12] = assay: Induction of apoptosis in mouse BaF3 cells harbouring JAK2 V617F mutant assessed as early apoptotic cells at 20 nM incubated for 24 hrs by Annexin V / propidium iodide staining based flow cytometry analysis (reference value: 14.4 %); assay type: functional
Method in brief: (§2)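 Ba/F3 JAK2V617F cells exposed to compound at 20, 40, 80, 160 and 320 nM, then analysed for apoptosis by flow cytometry. Significance vs control by Dunnett's t test.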

BaF3 [13] = assay: Induction of apoptosis in mouse BaF3 cells harbouring JAK2 V617F mutant assessed as necrotic cells at 20 nM incubated for 24 hrs by Annexin V / propidium iodide staining based flow cytometry analysis (reference value: 0.64 %); assay type: functional; method in brief: as §2
BaF3 [14] = assay: Induction of apoptosis in mouse BaF3 cells harbouring JAK2 V617F mutant assessed as early apoptotic cells at 40 nM incubated for 24 hrs by Annexin V / propidium iodide staining based flow cytometry analysis (reference value: 14.4 %); assay type: functional; method in brief: as §2
BaF3 [15] = assay: Induction of apoptosis in mouse BaF3 cells harbouring JAK2 V617F mutant assessed as viable cells at 80 nM incubated for 24 hrs by Annexin V / propidium iodide staining based flow cytometry analysis (reference value: 72.8 %); assay type: functional; details: read-out: Activity; method in brief: as §2
BaF3 [16] = assay: Induction of apoptosis in mouse BaF3 cells harbouring JAK2 V617F mutant assessed as early apoptotic cells at 80 nM incubated for 24 hrs by Annexin V / propidium iodide staining based flow cytometry analysis (reference value: 14.4 %); assay type: functional; method in brief: as §2
BaF3 [17] = assay: Induction of apoptosis in mouse BaF3 cells harbouring JAK2 V617F mutant assessed as early apoptotic cells at 160 nM incubated for 24 hrs by Annexin V / propidium iodide staining based flow cytometry analysis (reference value: 14.4 %); assay type: functional; method in brief: as §2
BaF3 [18] = assay: Induction of apoptosis in mouse BaF3 cells harbouring JAK2 V617F mutant assessed as late apoptotic cells at 160 nM incubated for 24 hrs by Annexin V / propidium iodide staining based flow cytometry analysis (reference value: 12.2 %); assay type: functional; method in brief: as §2
BaF3 [19] = assay: Induction of apoptosis in mouse BaF3 cells harbouring JAK2 V617F mutant assessed as viable cells at 320 nM incubated for 24 hrs by Annexin V / propidium iodide staining based flow cytometry analysis (reference value: 72.8 %); assay type: functional; details: read-out: Activity; method in brief: as §2

Sequence of Tyrosine-protein kinase Lyn (Homo sapiens) (P07948 2-512 limits assumed): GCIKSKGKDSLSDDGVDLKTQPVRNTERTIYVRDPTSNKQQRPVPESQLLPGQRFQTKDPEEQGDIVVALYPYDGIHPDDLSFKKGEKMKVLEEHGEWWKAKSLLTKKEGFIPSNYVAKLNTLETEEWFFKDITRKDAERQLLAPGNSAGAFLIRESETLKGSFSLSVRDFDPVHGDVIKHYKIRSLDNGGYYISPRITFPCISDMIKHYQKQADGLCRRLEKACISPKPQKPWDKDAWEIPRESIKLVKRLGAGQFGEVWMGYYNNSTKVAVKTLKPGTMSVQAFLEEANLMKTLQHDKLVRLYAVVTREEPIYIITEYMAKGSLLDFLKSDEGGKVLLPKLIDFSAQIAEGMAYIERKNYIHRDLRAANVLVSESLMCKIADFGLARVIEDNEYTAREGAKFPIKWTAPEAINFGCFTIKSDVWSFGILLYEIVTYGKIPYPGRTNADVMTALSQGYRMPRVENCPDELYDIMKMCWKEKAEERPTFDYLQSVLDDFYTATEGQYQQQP

half-life [1]	IC50 [2]	CL [3]	AUCt [4]	bioavailability [5]	inhibition [6]	SMILES	inhibition (BaF3 [7])	Activity (BaF3 [8])	Activity (BaF3 [9])	Activity (BaF3 [10])	Activity (BaF3 [11])	Activity (BaF3 [12])	Activity (BaF3 [13])	Activity (BaF3 [14])	viability at 0.08 µM (BaF3 [15])	Activity (BaF3 [16])	Activity (BaF3 [17])	Activity (BaF3 [18])	viability at 0.32 µM (BaF3 [19])
> 120 min	467 nM	295 mL/min/kg	3517.9 ng·h/mL	41.1%	Active	C=CS(=O)(=O)NCc1ccc(Nc2ncc(C)c(-c3cnn(C(C)C)c3)n2)cc1	Active	69.31%	30.58%	62.95%	9.93%	24.7%	1.61%	26.4%	22.3%	35.7%	37.5%	35.8%	24.5%
54.6 min	62 nM	–	–	–	–	Cc1cnc(Nc2ccc3c(c2)CCN(C(=O)/C=C/CN(C)C)C3)nc1-c1cnn(C(C)C)c1	–	59.42%	27.94%	57.34%	8.95%	18.4%	1.04%	22.4%	38.8%	33.2%	48.1%	30.7%	14.3%
